Laboratory results as given in article PMC10172704 (Poultry Science, 2023).
Ends that are not written are not given here.

Tests used:
Experiment in all cases: Microdilution broth MIC/MBC
Conditions in all cases: synthesized identified peptides
S. aureus ATCC 29213 = assay type: cell-based, Staphylococcus aureus
In short: (§1)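 Broth microdilution per CLSI guideline, modified. Strains grown 18 h on tryptic soy agar, adjusted to 0.5 McFarland, then diluted in 0.85% NaCl to about 5 × 10^5 CFU/mL final. Suspension mixed with test compound in microplate wells and incubated 37°C, 18 h. Growth inhibition read at 600 nm. Positive control: 20 µg/mL kanamycin. Experiments done 3 times.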

B. cereus DMST 5040 = assay type: cell-based, Bacillus cereus
In short: as §1

S. Typhimurium TISTR 292 = assay type: cell-based, Salmonella typhimurium
In short: as §1

E. coli TISTR 780 = assay type: cell-based
In short: as §1

Which MIC (S. aureus ATCC 29213) does the source give for HAAHTTGLGGPF [HAAHTTGLGGPF] here?
The MIC was greater than 4 mM.

What about the MIC (B. cereus DMST 5040) of the same sequence?
The MIC was greater than 4 mM.

And the MIC (S. Typhimurium TISTR 292)?
Its MIC is greater than 4 mM.

And the MIC (E. coli TISTR 780)?
The MIC was greater than 4 mM.

How did the MIC (S. aureus ATCC 29213) turn out when KGGDLGLFEPTL [KGGDLGLFEPTL] was run?
Its MIC is 2 mM.

What about the MIC (B. cereus DMST 5040) of the same sequence?
Its MIC is 2 mM.

What about the MIC (S. Typhimurium TISTR 292) of the same sequence?
The MIC was 2 mM.

And the MIC (E. coli TISTR 780)?
The MIC was greater than 4 mM.

How did the MIC (S. aureus ATCC 29213) turn out when CASALLGA [CASALLGA] was run?
Its MIC is 4 mM.

What about the MIC (B. cereus DMST 5040) of the same sequence?
The MIC was 4 mM.

And the MIC (S. Typhimurium TISTR 292)?
Its MIC is 4 mM.

What about the MIC (E. coli TISTR 780) of the same sequence?
The MIC was greater than 4 mM.

With VTLKVPGVTL [VTLKVPGVTL] as the sequence, how does the MIC (S. aureus ATCC 29213) read?
Its MIC is greater than 4 mM.

What about the MIC (B. cereus DMST 5040) of the same sequence?
The MIC was greater than 4 mM.

And the MIC (S. Typhimurium TISTR 292)?
The MIC was greater than 4 mM.

And the MIC (E. coli TISTR 780)?
Its MIC is greater than 4 mM.

KVLPLPFGGRSPGGGA [KVLPLPFGGRSPGGGA] was tested. Which MIC (S. aureus ATCC 29213) did it give?
The MIC was greater than 4 mM.

What about the MIC (B. cereus DMST 5040) of the same sequence?
Its MIC is greater than 4 mM.

And the MIC (S. Typhimurium TISTR 292)?
Its MIC is greater than 4 mM.

And the MIC (E. coli TISTR 780)?
The MIC was greater than 4 mM.
